Results collected from several papers.
Protocols differ between the studies behind these lines. Values after ≈ are worked out from the molar mass of the structure shown.
Effect on: microbial growth

Compound | organism | method | strain | time | setting | MIC
O=c1c2ccccc2nc(Cc2ccccc2)n1-c1cccc(O)c1 | Enterococcus faecium | broth dilution | NCTC7171 |  |  | 128 µg/mL (≈ 390 µM)
COC(=O)c1cc(-c2cccc(NC(=O)Nc3ccccc3C)c2)on1 | Mycobacteroides chelonae | broth dilution | ATCC35752 | 48 h |  | > 64 µg/mL
CCCCCCCCCC(=O)N[C@@H](Cc1c[nH]c2ccccc12)C(=O)N[C@H](CC(N)=O)C(=O)N[C@@H](CC(=O)O)C(=O)N[C@@H]1C(=O)NCC(=O)N[C@@H](CCCN)C(=O)N[C@@H](CC(=O)O)C(=O)N[C@H](C)C(=O)N[C@@H](CC(=O)O)C(=O)NCC(=O)N[C@H](CO)C(=O)N[C@@H]([C@H](C)CC(=O)O)C(=O)N[C@@H](CC(=O)c2ccccc2N)C(=O)O[C@@H]1C | Enterococcus faecium | broth dilution |  |  | drug-resistant strain | 0.25 µg/mL (≈ 0.154 µM)
COC(=O)c1cc(-c2cccc(NC(=O)Nc3ccc(Cl)c(Cl)c3)c2)on1 | Mycobacteroides chelonae | broth dilution | ATCC35752 | 48 h |  | > 64 µg/mL
O=c1c2ccccc2nc(/C=C/c2ccc([N+](=O)[O-])cc2)n1-c1ccc(O)cc1 | Enterococcus faecium | broth dilution | NCTC7171 |  |  | 64 µg/mL (≈ 166 µM)
CCOC(=O)CON | Candida albicans |  | 28A |  |  | 32 µg/mL (≈ 269 µM)
COC(=O)c1cc(-c2ccc(OC)c(NC(=O)Nc3ccc(Cl)c(Cl)c3)c2)on1 | Mycobacteroides chelonae | broth dilution | ATCC35752 | 48 h |  | > 64 µg/mL
O=c1c2ccccc2nc(CCc2ccccc2)n1-c1cccc(O)c1 | Enterococcus faecium | broth dilution | NCTC7171 |  |  | > 128 µg/mL
CCCCCC/C=C\CCCCCCCCCc1cc(O)cc(O)c1 | Enterococcus faecium | broth dilution |  |  | drug-resistant strain | 64 µg/mL (≈ 185 µM)
CN[C@H](CC(C)C)C(=O)N[C@H]1C(=O)N[C@@H](CC(N)=O)C(=O)N[C@H]2C(=O)N[C@H]3C(=O)N[C@H](C(=O)N[C@H](C(=O)O)c4cc(O)cc(O)c4-c4cc3ccc4O)[C@H](O)c3ccc(c(Cl)c3)Oc3cc2cc(c3O[C@@H]2O[C@H](CO)[C@@H](O)[C@H](O)[C@H]2O[C@H]2C[C@](C)(N)[C@H](O)[C@H](C)O2)Oc2ccc(cc2Cl)[C@H]1O | Enterococcus faecium |  | ATCCBAA2317 VRE |  | drug-resistant strain | 250 µg/mL (≈ 173 µM)
O=c1c2cc(Br)ccc2nc(/C=C/c2ccc([N+](=O)[O-])cc2)n1-c1cccc(O)c1 | Enterococcus faecium | broth dilution | NCTC7171 |  |  | > 128 µg/mL
COC(=O)c1cc(-c2cccc(NC(=O)Nc3ccccc3)c2)on1 | Mycobacteroides chelonae | broth dilution | ATCC35752 | 48 h |  | > 64 µg/mL
OC(Cn1cncn1)(Cn1cncn1)c1ccc(F)cc1F | Candida albicans |  | 28A |  |  | > 128 µg/mL
C=C(NC(=O)C(=C)NC(=O)c1csc(C2=N[C@@H]3c4csc(n4)[C@H]4NC(=O)c5csc(n5)[C@H]([C@](C)(O)[C@@H](C)O)NC(=O)[C@H]5CSC(=N5)/C(=C/C)NC(=O)[C@H]([C@@H](C)O)NC(=O)c5csc(n5)[C@]3(CC2)NC(=O)[C@H](C)NC(=O)C(=C)NC(=O)[C@H](C)NC(=O)[C@H]([C@@H](C)CC)N[C@@H]2C=Cc3c([C@H](C)O)cc(nc3[C@H]2O)C(=O)O[C@@H]4C)n1)C(N)=O | Enterococcus faecium |  |  |  |  | 0.12 µg/mL (≈ 0.0721 µM)
